Tests used:
Homo sapiens [1] = assay: Volume of distribution ( 0 to infinity) in healthy human blood at 500 mg, po twice daily coadministered with ritonavir 200 mg, po twice daily for 21 days with additional single dose of 551 mg, po on day 7; type: ADME, organism-based; settings: in vivo, 504 h
In short: (§1)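 Healthy male nonsmoking volunteers (9 completed) on TPV 500 mg + RTV 200 mg orally twice daily. On day 7, after a light snack 60 min earlier, they took 500 mg [14C]TPV (90 µCi) + 200 mg RTV and fasted 4 h; unlabelled dosing then resumed to day 20. Samples were stored at about –20°C until analysis.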

Homo sapiens [2] = assay: Tlast ( 0 to infinity) in healthy human plasma at 500 mg, po twice daily coadministered with ritonavir 200 mg, po twice daily for 21 days with additional single dose of 551 mg, po on day 7; type: ADME, organism-based; settings: in vivo, 504 h; in short: as §1
Homo sapiens [3] = assay: Volume of distribution ( 0 to infinity) in healthy human plasma at 500 mg, po twice daily coadministered with ritonavir 200 mg, po twice daily for 21 days with additional single dose of 551 mg, po on day 7; type: ADME, organism-based; settings: in vivo, 504 h; in short: as §1
[4] = Biodistribution in healthy human assessed as radioactive drug dose recovery in urine at 500 mg, po twice daily coadministered with ritonavir 200 mg, po twice daily for 21 days with additional single dose of 551 mg, po on day 7; type: ADME, organism-based; settings: in vivo, 504 h
[5] = Biodistribution in healthy human assessed as radioactive drug dose recovery in feces at 500 mg, po twice daily coadministered with ritonavir 200 mg, po twice daily for 21 days with additional single dose of 551 mg, po on day 7; type: ADME, organism-based; settings: in vivo, 504 h; in short: as §1
Homo sapiens [6] = assay: Biodistribution in healthy human assessed as radioactive drug dose recovery at 500 mg, po twice daily coadministered with ritonavir 200 mg, po twice daily for 21 days with additional single dose of 551 mg, po on day 7; type: ADME, organism-based; settings: in vivo, 504 h; in short: as §1
Plasma [7] = assay: Biodistribution in healthy human plasma assessed as Tipranavir hydroxyl metabolite H-1 level at 500 mg, po twice daily coadministered with ritonavir 200 mg, po twice daily for 21 days with additional single dose of 551 mg, po on day 7 measured 3 hrs postdose; type: ADME, organism-based; settings: in vivo; in short: as §1
Plasma [8] = assay: Biodistribution in healthy human plasma assessed as Tipranavir glucuronidation conjugate H-3 level at 500 mg, po twice daily coadministered with ritonavir 200 mg, po twice daily for 21 days with additional single dose of 551 mg, po on day 7 measured 3 hrs postdose; type: ADME, organism-based; settings: in vivo; in short: as §1
[9] = Biodistribution in healthy human urine assessed as Tipranavir hydroxyl metabolite H-1 level at 500 mg, po twice daily coadministered with ritonavir 200 mg, po twice daily for 21 days with additional single dose of 551 mg, po on day 7; type: ADME, organism-based; settings: in vivo, 504 h; in short: as §1
Homo sapiens [10] = assay: Volume of distribution ( 0 to 12 hrs) in healthy human blood at 500 mg, po twice daily coadministered with ritonavir 200 mg, po twice daily for 21 days with additional single dose of 551 mg, po on day 7; type: ADME, organism-based; settings: in vivo; in short: as §1
Homo sapiens [11] = assay: Cmax ( 0 to 12 hrs) in healthy human plasma at 500 mg, po twice daily coadministered with ritonavir 200 mg, po twice daily for 21 days with additional single dose of 551 mg, po on day 7; type: ADME, organism-based; parameters: dose 500 mg, route oral; settings: in vivo; in short: as §1
Homo sapiens [12] = assay: Volume of distribution ( 0 to 12 hrs) in healthy human plasma at 500 mg, po twice daily coadministered with ritonavir 200 mg, po twice daily for 21 days with additional single dose of 551 mg, po on day 7; type: ADME, organism-based; settings: in vivo; in short: as §1
Homo sapiens [13] = assay: Tlast ( 0 to infinity) in healthy human blood at 500 mg, po twice daily coadministered with ritonavir 200 mg, po twice daily for 21 days with additional single dose of 551 mg, po on day 7; type: ADME, organism-based; settings: in vivo, 504 h; in short: as §1
[14] = Biodistribution in healthy human urine assessed as Tipranavir glucuronidation conjugate H-3 level at 500 mg, po twice daily coadministered with ritonavir 200 mg, po twice daily for 21 days with additional single dose of 551 mg, po on day 7; type: ADME, organism-based; settings: in vivo, 504 h; in short: as §1
[15] = Biodistribution in healthy human urine at 500 mg, po twice daily coadministered with ritonavir 200 mg, po twice daily for 21 days with additional single dose of 551 mg, po on day 7; type: ADME, organism-based; settings: in vivo, 504 h; in short: as §1
[16] = Biodistribution in healthy human feces assessed as Tipranavir hydroxyl metabolite H-1 level at 500 mg, po twice daily coadministered with ritonavir 200 mg, po twice daily for 21 days with additional single dose of 551 mg, po on day 7; type: ADME, organism-based; settings: in vivo, 504 h; in short: as §1
[17] = Biodistribution in healthy human feces assessed as Tipranavir oxidation metabolite H-2 level at 500 mg, po twice daily coadministered with ritonavir 200 mg, po twice daily for 21 days with additional single dose of 551 mg, po on day 7; type: ADME, organism-based; settings: in vivo, 504 h; in short: as §1
[18] = Biodistribution in healthy human excreta assessed as Tipranavir hydroxyl metabolite H-1 level at 500 mg, po twice daily coadministered with ritonavir 200 mg, po twice daily for 21 days with additional single dose of 551 mg, po on day 7; type: ADME, organism-based; settings: in vivo, 504 h; in short: as §1
[19] = Biodistribution in healthy human excreta assessed as Tipranavir oxidation metabolite H-2 level at 500 mg, po twice daily coadministered with ritonavir 200 mg, po twice daily for 21 days with additional single dose of 551 mg, po on day 7; type: ADME, organism-based; settings: in vivo, 504 h; in short: as §1
[20] = Biodistribution in healthy human sexcreta assessed as Tipranavir glucuronidation conjugate H-3 level at 500 mg, po twice daily coadministered with ritonavir 200 mg, po twice daily for 21 days with additional single dose of 551 mg, po on day 7; type: ADME, organism-based, Excreta; settings: in vivo, 504 h; in short: as §1
[21] = Biodistribution in healthy human excreta at 500 mg, po twice daily coadministered with ritonavir 200 mg, po twice daily for 21 days with additional single dose of 551 mg, po on day 7; type: ADME, organism-based; settings: in vivo, 504 h; in short: as §1
[22] = Tmax in healthy human at 500 mg, po twice daily coadministered with ritonavir 200 mg, po twice daily for 21 days with additional single dose of 551 mg, po on day 7; type: ADME, organism-based; settings: in vivo; in short: as §1
[23] = Cmax in healthy human at 500 mg, po twice daily coadministered with ritonavir 200 mg, po twice daily for 21 days with additional single dose of 551 mg, po on day 7; type: ADME, organism-based; parameters: dose 500 mg, route oral; settings: in vivo; in short: as §1
[24] = Drug level in healthy human at 500 mg, po twice daily coadministered with ritonavir 200 mg, po twice daily for 21 days with additional single dose of 551 mg, po on day 7 measured 12 hrs postdose; type: ADME, organism-based; settings: plasma; in short: as §1
[25] = AUC (0 to 12 hrs) in healthy human at 500 mg, po twice daily coadministered with ritonavir 200 mg, po twice daily for 21 days with additional single dose of 551 mg, po on day 7; type: ADME, organism-based; parameters: dose 500 mg, time < 12 hr, route oral; settings: plasma; in short: as §1
[26] = Half life in healthy human at 500 mg, po twice daily coadministered with ritonavir 200 mg, po twice daily for 21 days with additional single dose of 551 mg, po on day 7; type: ADME, organism-based; settings: in vivo; in short: as §1
[27] = Clearance life in healthy human at 500 mg, po twice daily coadministered with ritonavir 200 mg, po twice daily for 21 days with additional single dose of 551 mg, po on day 7; type: ADME, organism-based; settings: in vivo; in short: as §1
Homo sapiens [28] = assay: Volume of distribution in healthy human at 500 mg, po twice daily coadministered with ritonavir 200 mg, po twice daily for 21 days with additional single dose of 551 mg, po on day 7; type: ADME, organism-based; settings: in vivo, 504 h; in short: as §1
Homo sapiens [29] = assay: Toxicity in healthy human at 500 mg, po twice daily coadministered with ritonavir 200 mg, po twice daily for 21 days with additional single dose of 551 mg, po on day 7; type: organism-based; settings: in vivo, 504 h

In the case of `CCC[C@@]1(CCc2ccccc2)CC(O)=C([14C@H](CC)c2cccc(NS(=O)(=O)c3ccc(C(F)(F)F)cn3)c2)C(=O)O1`, the Vd (Homo sapiens [1]) is reported as 44.23 L, the Tlast (Homo sapiens [2]) is reported as 90.67 h and the Vd (Homo sapiens [3]) is reported as 32.47 L. For the same compound, the Drug uptake [4] was 4.59%, the Drug uptake [5] was 70.4% and the Drug uptake (Homo sapiens [6]) was 75.3%. For the same compound, the Drug uptake (Plasma [7]) was 0.1 µg/mL, the Drug uptake (Plasma [8]) was 0.05 µg/mL and the Drug uptake [9] was less than 0.1 %ID. It also gave a Vd (Homo sapiens [10]) of 15.68 L, a Cmax (Homo sapiens [11]) of 90.5 µM and a Vd (Homo sapiens [12]) of 8.32 L. For the same compound, the Tlast (Homo sapiens [13]) was 64 h, the Drug uptake [14] was 0.5 %ID and the Drug uptake [15] was less than 0.1 %ID. The Drug uptake [16] was 3.2 %ID, the Drug uptake [17] was 0.4 %ID and the Drug uptake [18] was 3.2 %ID. The Drug uptake [19] was 0.4 %ID, the Drug uptake [20] was 0.5 %ID and the Drug uptake [21] was 53.5 %ID.
`CCC[C@@]1(CCc2ccccc2)CC(O)=C([C@H](CC)c2cccc(NS(=O)(=O)c3ccc(C(F)(F)F)cn3)c2)C(=O)O1` [TIPRANAVIR] gave a Tmax [22] of 2.9 h, a Cmax [23] of 99.4 µM and a concentration at 12 h [24] of 25.9 µM. The AUC(0-t) at 12 h [25] was 657 µM·h, the half-life [26] was 4.6 h and the CL/F [27] was 24.5 mL/min. The Vd (Homo sapiens [28]) was 9.6 L and the Activity (Homo sapiens [29]) was “Non-toxic”.

— ChEMBL document CHEMBL1157361, “Steady-state disposition of the nonpeptidic protease inhibitor tipranavir when coadministered with ritonavir” (Antimicrob Agents Chemother, 2007)
